Results taken from ChEMBL document CHEMBL1799951, “FimH antagonists for the oral treatment of urinary tract infections: from design and synthesis to in vitro and in vivo evaluation” (J Med Chem, 2010).
Activity calls are given as the source filed them. The rule behind the calls is not given here.

Columns and labels:
[1] = Plasma protein binding […] by LC-MS analysis; format: ADME, cell-free; settings: read-out: PPB (converted)
[2] = Cmax in urine of urinary tract infection C3H/HeN mouse model at 50 mg/kg, iv administered as single dose measured after 6 hrs by LC-MS analysis; format: ADME, organism-based; design: dose 50 mg/kg, route intravenous
In short: (§1)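 Female C3H/HeN mice (19-25 g) dosed once iv at 50 mg/kg in 100 μL PBS via tail vein. Blood and urine (10 μL) sampled at 6 min, 30 min, 1, 2, 4, 6, 8 and 24 h. Proteins precipitated with methanol, centrifuged, and supernatant quantified by LC-MS.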

[3] = target: Type 1 fimbrin D-mannose specific adhesin (Escherichia coli K-12, UniProt P08191); test: Competitive inhibition of His-tagged FimH carbohydrate recognizing domain expressed in Escherichia coli HM125 using ABTS-substrate after 3 hrs by […] assay
Chain of Type 1 fimbrin D-mannose specific adhesin (P08191 whole entry, the tested form may be a part): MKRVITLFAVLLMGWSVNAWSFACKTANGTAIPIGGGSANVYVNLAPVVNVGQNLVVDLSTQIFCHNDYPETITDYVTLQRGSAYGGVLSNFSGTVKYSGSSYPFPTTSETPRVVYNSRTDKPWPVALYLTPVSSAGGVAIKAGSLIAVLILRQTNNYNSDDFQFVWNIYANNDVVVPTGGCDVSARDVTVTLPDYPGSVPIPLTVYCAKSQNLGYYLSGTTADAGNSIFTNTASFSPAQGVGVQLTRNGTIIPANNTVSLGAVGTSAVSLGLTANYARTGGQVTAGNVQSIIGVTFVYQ
In short: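 FimH-CRD-Th-6His from E. coli HM125 coated at 10 μg/mL overnight at 4 °C and blocked with 3% BSA. 4-fold compound dilutions in HEPES buffer pH 7.4 (5% DMSO) plus streptavidin-peroxidase TM-PAA polymer, 3 h at 25 °C. ABTS developed 4 min and read at 415 nm. Duplicates; heptyl mannoside reference on each plate.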

[4] = Dissociation constant, pKa of the compound by NMR spectrometric analysis; format: physicochemical
[5] = Thermodynamic solubility of the compound at pH 6.5 after 24 hrs by LC-MS analysis; format: physicochemical; settings: buffer, read-out: Therm_solubility
In short: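 1 mg solid in 250 μL 50 mM phosphate pH 6.5, sonicated 15 min, shaken 2 h at 25 °C, left 24 h. pH measured, then filtered and diluted; concentration determined by LC-MS.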

[6] = target: T1, CD209 antigen (Homo sapiens) (UniProt Q9NNX6); test: Binding affinity to Fc-IgG-tagged DC-SIGN carbohydrate recognizing domain at 1 mM
T1 sequence (whole entry): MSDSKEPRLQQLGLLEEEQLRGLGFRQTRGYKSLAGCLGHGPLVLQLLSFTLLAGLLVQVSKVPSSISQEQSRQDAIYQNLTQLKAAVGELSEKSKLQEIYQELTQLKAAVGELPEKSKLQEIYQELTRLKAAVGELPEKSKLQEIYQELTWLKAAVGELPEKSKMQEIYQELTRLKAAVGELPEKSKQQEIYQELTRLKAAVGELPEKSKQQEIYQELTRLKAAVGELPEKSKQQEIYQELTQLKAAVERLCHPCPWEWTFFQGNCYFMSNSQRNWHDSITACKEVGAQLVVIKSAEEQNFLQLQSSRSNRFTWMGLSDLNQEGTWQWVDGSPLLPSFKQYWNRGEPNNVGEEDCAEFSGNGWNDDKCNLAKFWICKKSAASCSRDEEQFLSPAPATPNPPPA
In short: (§2)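 FimH-CRD (10 μg/mL), DC-SIGN-CRD-Fc (2.5 μg/mL) or MBP (10 μg/mL) coated overnight at 4 °C in 20 mM HEPES pH 7.4, 150 mM NaCl, 10 mM CaCl2. Competition against streptavidin-peroxidase TM-PAA polymer as in the FimH ELISA, test compounds at 1 mM. D-mannose at 50 mM as positive control.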

[7] = test system: Liver; test: Metabolic stability of the compound in mouse liver microsomes assessed as Cyp 450-mediated degradation at 2 uM after 30 mins by LC-MS analysis in presence of NADPH; settings: 0.5 h
[8] = target: Mannose-binding protein C (Homo sapiens) (UniProt P11226); test: Binding affinity to MBP at 1 mM; in short: as §2
Chain of Mannose-binding protein C (Homo sapiens) (P11226 whole entry): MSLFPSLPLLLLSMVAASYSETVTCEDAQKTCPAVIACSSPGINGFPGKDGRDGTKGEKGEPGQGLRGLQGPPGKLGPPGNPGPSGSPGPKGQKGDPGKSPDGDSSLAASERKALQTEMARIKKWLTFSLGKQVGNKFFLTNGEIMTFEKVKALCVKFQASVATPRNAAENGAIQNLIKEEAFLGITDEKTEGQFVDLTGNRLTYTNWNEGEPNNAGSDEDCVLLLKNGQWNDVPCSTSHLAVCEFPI

[9] = test system: Escherichia coli; test: Antibacterial activity against Escherichia coli […] infected in urinary tract infection C3H/HeN mouse model assessed as log reduction in bacterial CFU in urine of mouse at 50 mg/kg, iv administered as single dose 1 hr before infection and measured after 3 hrs post infection; format: functional
In short: (§3)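 Female C3H/HeN mice dosed iv into the tail vein in 100 μL PBS, then infected transurethrally under isoflurane with 50 μL UPEC UTI89 (~10^9–10^10 CFU/mL; LB 24 h static 37 °C, PBS-washed). Six mice per group, killed 3 h post-inoculation. Urine, bladder and kidneys plated on EMB agar. Log CFU reduction taken against the 3 h untreated control baseline; Mann-Whitney test.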

[10] = AUC (0 to 24 hrs) in urine of urinary tract infection C3H/HeN mouse model at 50 mg/kg, iv administered as single dose measured after 6 hrs by LC-MS analysis; format: ADME, organism-based; design: time < 24 hr, dose 50 mg/kg, route intravenous; in short: as §1
[11] = test system: Escherichia coli; test: Antibacterial activity against Escherichia coli […] infected in urinary tract infection C3H/HeN mouse model assessed as log reduction in bacterial count in kidney of mouse at 50 mg/kg, iv administered as single dose 1 hr before infection and measured after 3 hrs post infection; format: functional, organism-based; design: dose 50 mg/kg
In short: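 Female C3H/HeN mice given antagonist iv (100 μL PBS, tail vein) or po as suspension, then infected. Infection: isoflurane anaesthesia, bladder emptied, 50 μL UTI89 at about 10^9-10^10 CFU/mL via transurethral catheter. Six mice per group, killed 3 h post-inoculation. Kidneys plated on EMB agar. Reduction taken against the 3 h untreated control mean; Mann-Whitney test.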

[12] = test system: Escherichia coli; test: Antibacterial activity against Escherichia coli […] infected in urinary tract infection C3H/HeN mouse model assessed as reduction in bacterial count in kidney of mouse at 50 mg/kg, iv administered as single dose 1 hr before infection and measured after 3 hrs post infection
[13] = test system: Escherichia coli; test: Antibacterial activity against Escherichia coli […] infected in urinary tract infection C3H/HeN mouse model assessed as log reduction in bacterial CFU in bladder of mouse at 50 mg/kg, iv administered as single dose 1 hr before infection and measured after 3 hrs post infection; format: functional; in short: as §3
[14] = Cmax in plasma of urinary tract infection C3H/HeN mouse model at 50 mg/kg, iv administered as single dose measured after 6 hrs by LC-MS analysis; format: ADME, organism-based; design: dose 50 mg/kg, route intravenous; in short: as §1
[15] = Permeability coefficient, log Pe of the compound by PAMPA method; format: ADME
In short: (§4)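 PAMPA with GIT-0 lipid, donor analyte 50 μM at pH 5.0, 6.2 and 7.4 in quadruplicate, 16 h undisturbed incubation. Donor and acceptor quantified by UV and LC-MS.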

[16] = target: Type 1 fimbrin D-mannose specific adhesin (Escherichia coli K-12) (UniProt P08191); test: Ratio IC50 for compound to IC50 for n-heptyl R-D-mannopyranoside for His-tagged FimH expressed in Escherichia coli HM125
Chain of Type 1 fimbrin D-mannose specific adhesin (Escherichia coli K-12) (P08191 whole entry): as the sequence (P08191 whole entry, the tested form may be a part) above
In short: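 FimH-CRD-Th-6His (10 μg/mL) coated overnight at 4 °C in 20 mM HEPES, 150 mM NaCl, 1 mM CaCl2, pH 7.4, then blocked with 3% BSA. 4-fold compound dilutions in 5% DMSO competed with streptavidin-peroxidase TM-PAA polymer for 3 h at 25 °C. ABTS read at 415 nm, duplicates. IC50 divided by the IC50 of the heptyl mannoside reference run on the same plate.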

[17] = AUC (0 to 24 hrs) in plasma of urinary tract infection C3H/HeN mouse model at 50 mg/kg, iv administered as single dose measured after 6 hrs by LC-MS analysis; format: ADME, organism-based; design: time < 24 hr, dose 50 mg/kg, route intravenous; in short: as §1
[18] = Plasma protein binding in human by miniatured equilibrium dialysis method; format: ADME, cell-free; settings: read-out: PPB (converted)
In short: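 Human plasma adjusted to pH 7.5 with analyte at 10 μM, dialysed against 0.1 M phosphate pH 7.5 (MWCO 12-14 K) for 5 h at 37 °C in triplicate. Compartments MeCN-precipitated and measured by LC-MS; fb = 1 − cbuffer/cplasma.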

[19] = Permeability of the compound assessed as membrane retention by PAMPA method; format: ADME; in short: as §4
[20] = test system: Escherichia coli; test: Antibacterial activity against Escherichia coli […] infected in urinary tract infection C3H/HeN mouse model assessed as log reduction in bacterial CFU in urine of mouse at 50 mg/kg, po administered as single dose 1 hr before infection and measured after 3 hrs post infection; format: functional; settings: route intravenous, in the assay text read “iv administered” for “po administered”
[21] = Stability of the compound in simulated intestinal fluid assessed as compound remaining after 2 hrs by LC-MS analysis; format: physicochemical; settings: read-out: Stability
In short: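 Simulated intestinal fluid (phosphate, NaOH, pancreatin, pH 6) at 37 °C, compound at 10 μM, 500 rpm. Samples at 0-120 min MeCN-quenched; LC-MS as % remaining versus initial.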

[22] = Stability of the compound in simulated gastrointestinal fluid assessed as compound remaining after 2 hrs by LC-MS analysis; format: physicochemical; settings: read-out: Stability
[23] = Lipophilicity, log D at pH 7.4 by miniatured shake flask method; format: physicochemical; settings: buffer
In short: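 Octanol-saturated 0.1 M phosphate pH 7.4 containing analyte at 1 μM, overlaid with octanol at two volume ratios, three wells each. Shaken 2 h at 25 °C, then centrifuged; aqueous phase measured by LC-MS. log D computed from depletion. Accepted when the ratio means agree within 0.1.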

[24] = AUC (0 to 24 hrs) in urine of urinary tract infection C3H/HeN mouse model at 50 mg/kg, po administered as single dose measured after 6 hrs by LC-MS analysis; format: ADME, organism-based; design: time < 24 hr, dose 50 mg/kg, route oral
In short: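 Female C3H/HeN mice (19-25 g) gavaged once at 50 mg/kg. Compound dissolved in DMSO and diluted in 1% Tween-80/PBS as a suspension, or given in 200 μL PBS. Blood and urine sampled at 6 min to 24 h, methanol-precipitated, and analysed by LC-MS. For the prodrug, both parent and carboxylate metabolite were measured.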

[25] = test system: Escherichia coli; test: Antibacterial activity against Escherichia coli […] infected in urinary tract infection C3H/HeN mouse model assessed as log reduction in bacterial CFU in bladder of mouse at 50 mg/kg, po administered as single dose 1 hr before infection and measured after 3 hrs post infection; format: functional; settings: route intravenous, in the assay text read “iv administered” for “po administered”

Compound | fraction unbound [1] | Cmax [2] [µg/mL] | pKa [4] | solubility thermodynamic at 24 h [5] [µg/mL] | Activity [6] | Stability [7] | Activity [8] | AUC(0-t) at 24 h [10] [µg·h/mL] | Activity [11] | Activity [12] | Cmax [14] [ng/mL] | permeability [15] | Ratio IC50 [16] | AUC(0-t) at 24 h [17] [ng·h/mL] | fraction unbound [18] | permeability [19] [%] | FC [20] | remaining at 2 h [21] [%] | remaining at 2 h [22] [%] | logD [23] | further results
O=C([O-])c1ccc(-c2ccc(O[C@H]3O[C@H](CO)[C@@H](O)[C@H](O)[C@@H]3O)cc2)cc1.[Na+] | 0.27 | 510 | 3.88 | > 3000 | inactive | Stable | inactive | 140 | Active | Active | 34400 | impermeable | 0.15 | 19300 | 0.27 | – | – | – | – | – | IC50 [3]: 17.1 nM; FC [9]: >2; FC [13]: 4.5
CCCCCCCO[C@H]1O[C@H](CO)[C@@H](O)[C@H](O)[C@@H]1O | 0.19 | 951 | – | > 3000 | inactive | – | inactive | 2470 | Active | Active | 35000 | – | 1 | 34300 | 0.19 | 21 | 1.5 | 80 | 80 | 1.65 | –
O=C([O-])c1ccc(-c2ccc(O[C@H]3O[C@H](CO)[C@@H](O)[C@H](O)[C@@H]3O)c(Cl)c2)cc1.[Na+] | – | 588 | 3.98 | > 3000 | inactive | Stable | inactive | 210 | Active | Active | 39400 | impermeable | – | 20800 | – | 3.5 | 2 | 80 | 80 | -0.77 | AUC(0-t) at 24 h [24]: 2700 ng·h/mL; FC [25]: 4
